Measurements gathered from unrelated publications.
Lines come from different studies, so protocols differ.
Effect on: metabolic stability
Species: human

Structure (SMILES) | matrix | concentration | time | pH | setting | measurement | result
O=c1ccc2ccc(O)cc2o1 | hepatocytes | 1 µM |  |  |  | hepatocyte CLint | 56 µL/min/10⁶ cells
COc1ccc([C@@H]2Sc3ccccc3N(CCN(C)C)C(=O)[C@@H]2OC(C)=O)cc1 | liver microsomes |  |  |  |  | microsomal CLint | 26 µL/min/mg
CC1(CN)CCN(c2cnc3c(Sc4ccncc4Cl)n[nH]c3n2)CC1 | liver microsomes |  |  |  |  | scaled CLint | 34 mL/min/kg
O=c1ccc2ccc(O)cc2o1 | liver microsomes |  |  |  |  | scaled CLint | 939 mL/min/kg
Cn1nc2c(=O)n(C3CC3)ccc2c1[C@](O)(c1cnc(C(F)(F)F)c(Cl)c1)C(F)(F)F | hepatocytes | 0.5 µM |  | pH 7.4 |  | hepatocyte CLint | 0.5 µL/min/10⁶ cells
CCN(CCN)c1ccc(Nc2cc(NC3CC3)n3ncc(C#N)c3n2)cc1-n1cnnc1 | hepatocytes | 1 µM |  |  | serum-free | scaled CLint | < 6.9 mL/min/kg
CC[C@@](O)(c1cnc(C(F)(F)F)c(Cl)c1)c1c2ccn(C3CC3)c(=O)c2nn1C | hepatocytes | 0.5 µM |  | pH 7.4 |  | hepatocyte CLint | 1.6 µL/min/10⁶ cells
CC(C)C[C@H](NC(=O)[C@@H]1COCCCCCC(=O)N2C[C@H](F)C[C@H]2C(=O)N1)C(=O)[C@@]1(C)CO1 | liver microsomes | 2 µM | 1 h |  |  | scaled CLint | 32.4 mL/min/kg
Cn1nc2c(=O)n(C3CC3)cnc2c1[C@](O)(c1cnc(C(F)(F)F)c(Cl)c1)C(F)(F)F | hepatocytes | 0.5 µM |  | pH 7.4 |  | hepatocyte CLint | 0.5 µL/min/10⁶ cells
CCOc1ccc2ccc(=O)oc2c1 | hepatocytes | 1 µM |  |  |  | hepatocyte CLint | 60.6 µL/min/10⁶ cells
Cn1nc2c(=O)n(C3CC3)ncc2c1[C@](N)(c1ccc(C(F)(F)F)c(Cl)c1)C1CC1 | hepatocytes | 0.5 µM |  | pH 7.4 |  | hepatocyte CLint | < 0.5 µL/min/10⁶ cells
CCC(CC)COC(=O)[C@H](C)N[P@@](=O)(OC[C@@H]1C[C@@H](O)[C@H](n2cnc3c(N)ncnc32)O1)Oc1ccccc1 | liver microsomes | 1 µM |  |  |  | microsomal CLint | 2610 µL/min/mg
CC(C)C[C@H](NC(=O)[C@H](CCc1ccccc1)NC(=O)CN1CCOCC1)C(=O)N[C@@H](Cc1ccccc1)C(=O)N[C@@H](CC(C)C)C(=O)[C@@]1(C)CO1 | liver microsomes | 2 µM | 1 h |  |  | scaled CLint | 931 mL/min/kg
CC[N+]1(C)CCN(c2ccc(NC(=O)c3cccc(C)n3)cc2)CC1 | liver microsomes |  |  |  |  | microsomal CLint | < 3 µL/min/mg
C[C@]1(C(=O)[C@H](Cc2ccccc2)NC(=O)[C@@H]2Cc3ccc(cc3)OCCCCCCCC(=O)N3CCC[C@H]3C(=O)N2)CO1 | liver microsomes | 2 µM | 1 h |  |  | scaled CLint | 927 mL/min/kg
Cn1nc2c(=O)n(C3CC3)ncc2c1[C@](O)(c1cnc(C(F)(F)F)c(Cl)c1)C(F)(F)F | hepatocytes | 0.5 µM |  | pH 7.4 |  | hepatocyte CLint | < 0.5 µL/min/10⁶ cells
NC(=O)N1c2ccccc2C=Cc2ccccc21 | liver microsomes | 1 µM |  |  |  | microsomal CLint | < 3 µL/min/mg
CC(C)C[C@H](NC(=O)[C@@H]1COCCCCCC(=O)N2CC[C@H]2C(=O)N1)C(=O)[C@@]1(C)CO1 | liver microsomes | 2 µM | 1 h |  |  | scaled CLint | 29 mL/min/kg
CCn1ccc2c([C@](O)(c3cnc(C(F)(F)F)c(Cl)c3)C3CC3)n(C)nc2c1=O | liver microsomes | 0.5 µM |  | pH 7.4 |  | microsomal CLint | < 3 µL/min/mg
